The source of these data is ChEMBL document CHEMBL4431364, “Discovery and synthetic optimization of a novel scaffold for hydrophobic tunnel-targeted autotaxin inhibition” (Bioorg Med Chem, 2016).

The target of experiment [1] is T1, Autotaxin (Homo sapiens, UniProt Q13822). As to the kind of experiment: Inhibition of C-terminal FLAG tagged human recombinant ATX expressed in insect sf9 cells at 10 uM using FS-3 as substrate measured every 2 mins for 60 mins by FRET assay. The method in brief: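 10 μM compound with 10 nM human FLAG-fusion ATX in pH 8.0 Tris buffer (30 μM BSA, 1 mM CaCl2, 1 mM MgCl2, 5 mM KCl, 140 mM NaCl) and 1 μM FS-3. Fluorescence at ex 485/em 520 nm read every 2 min for 60 min at 37 °C. Normalized to no-ATX (0%) and ATX without compound (100%). Triplicate.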

Experiment [2] has as its target T1, Autotaxin. As to the kind of experiment: Inhibition of C-terminal FLAG tagged human recombinant ATX expressed in insect sf9 cells at 10 uM using pNP-TMP as substrate measured every 2 mins for 60 mins by absorbance.
For experiment [3], the target named is T1, Autotaxin. As to the kind of experiment: Inhibition of C-terminal FLAG tagged human recombinant ATX expressed in insect sf9 cells using FS-3 as substrate measured every 2 mins for 60 mins by FRET assay. The method, boiled down:
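Dose response over 0.03 to 30 μM compound, 10 nM human FLAG-fusion ATX, 1 μM FS-3 in pH 8.0 Tris/BSA assay buffer. Fluorescence at 485/520 nm every 2 min for 60 min at 37 °C, normalized to no-ATX and no-compound controls. IC50 by non-linear regression. Triplicate.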

pIC50: −log10 of the molar value.

In general, inhibition refers to the relative decrease from the control value, in per cent. Take `O=C(O)c1ccccc1N1CCN(C(=O)COc2ccccc2F)CC1`: the inhibition in experiment [1] was -7.6%; in experiment [2], -5.7%.
For `O=C(O)c1ccccc1N1CCN(C(=O)COc2ccc(F)cc2)CC1`, in that order: 11.5% and -7.2%.
A word on the pIC50: it is the negative decadic logarithm of the IC50, by convention in mol/L. For the compound `O=C(COc1cccc(Cl)c1)N1CCN(c2cccc([N+](=O)[O-])c2)CC1`, in experiment [3], the pIC50 was 5.24. Further, the inhibition amounted to 62.4% in experiment [1] and 17.1% in experiment [2].
Turning to `COc1ccc2c(c1)C(NCc1cc(OC)c(OC)cc1N)CCO2` (stereo not given), the pIC50 in experiment [3] was 5.18. Moreover, the inhibition was 48% in experiment [1] and 7.5% in experiment [2].
Regarding `O=C(COc1ccc(F)cc1)N1CCN(c2ccccc2[N+](=O)[O-])CC1`, the inhibition in experiment [1] is 42.4%; in experiment [2], 19.9%.
For `O=C(COc1ccccc1Cl)N1CCN(c2ccccc2[N+](=O)[O-])CC1`, in that order: 47.1% and 18.7%.
For `O=C(COc1ccc(C(F)(F)F)cc1)N1CCN(c2cccc([N+](=O)[O-])c2)CC1`, in experiment [3], the pIC50 was 5.38. Moreover, the inhibition in experiment [1] stood at 60.4%; in experiment [2], 30.3%.
The corresponding values for `O=C(COc1cccc(F)c1)N1CCN(c2cccc([N+](=O)[O-])c2)CC1` are 5.21, 59.8% and 13.3%.
As to `O=C(O)c1ccc(N2CCN(C(=O)COc3ccccc3C(F)(F)F)CC2)cc1`, the inhibition was 10.9% in experiment [1] and -0.8% in experiment [2].
As for `O=C(COc1cccc(C(F)(F)F)c1)N1CCN(c2ccc([N+](=O)[O-])cc2)CC1`, the negative-log IC50 (pIC50) in experiment [3] is 5.31. The inhibition worked out at 63.3% in experiment [1] and 4.1% in experiment [2].
In the case of `O=C(COc1cccc(F)c1)N1CCN(c2ccccc2[N+](=O)[O-])CC1`, the values for the inhibition in experiment [1] and in experiment [2] were 39.5% and 18.2%, respectively.
With `O=C(O)c1cccc(N2CCN(C(=O)COc3ccc(F)cc3)CC2)c1`, the pIC50 in experiment [3] is 5.34. Further, the inhibition in experiment [1] was 58.1%; in experiment [2] it was 41.1%.
Consider `O=C(COc1ccc(Cl)cc1)N1CCN(c2ccccc2[N+](=O)[O-])CC1`, for which, in experiment [3], the pIC50 was 5.09. For the same compound, the inhibition in experiment [1] came out at 59.1%; in experiment [2] it was 38%.
The corresponding values for `O=C(COc1ccc(Cl)cc1Cl)N1CCN(c2ccccc2[N+](=O)[O-])CC1` are 5.39, 69.8% and 37.1%.
For `O=C(COc1cccc(Cl)c1)N1CCN(c2ccccc2[N+](=O)[O-])CC1`, the inhibition is 42.7% in experiment [1] and 24.9% in experiment [2].
The corresponding values for `O=C(O)c1ccccc1N1CCN(C(=O)COc2ccccc2Cl)CC1` are 12.1% and 1.7%.
In the case of `O=C(COc1ccccc1C(F)(F)F)N1CCN(c2ccc([N+](=O)[O-])cc2)CC1`, the negative logarithm of the IC50 (pIC50) in experiment [3] was 5.04. For the same compound, the figures for the inhibition in experiment [1] and in experiment [2] were 54.6% and -3.7%, respectively.
The corresponding values for `O=C(COc1cccc(Cl)c1)N1CCN(c2ccc([N+](=O)[O-])cc2)CC1` are 5.34, 70.6% and 15.6%.
The corresponding values for `O=C(O)c1ccc(N2CCN(C(=O)COc3ccc(Cl)cc3)CC2)cc1` are 5.39, 50.8% and 19.6%.
Take `O=C(O)c1cccc(N2CCN(C(=O)COc3ccccc3F)CC2)c1`: the inhibition in experiment [1] was 10.8%; in experiment [2] it was 10.9%.
For `O=C(COc1ccc(F)cc1)N1CCN(c2cccc([N+](=O)[O-])c2)CC1`, in that order: 48.1% and 8.9%.
For `O=C(O)c1ccc(N2CCN(C(=O)COc3cc(Cl)cc(Cl)c3)CC2)cc1`, in that order: 46.7% and 27.8%.
For the compound `O=C(O)c1ccccc1N1CCN(C(=O)COc2ccccc2C(F)(F)F)CC1`, the inhibition in experiment [1] was determined as 17.3%; in experiment [2], 4.6%.
For `O=C(COc1cccc(C(F)(F)F)c1)N1CCN(c2ccccc2[N+](=O)[O-])CC1`, in that order: 49.2% and 35.4%.
The corresponding values for `O=C(O)c1ccc(N2CCN(C(=O)COc3ccc(C(F)(F)F)cc3)CC2)cc1` are 46% and 7.9%.
On to `O=C(COc1ccc(F)cc1)N1CCN(c2ccc([N+](=O)[O-])cc2)CC1`, for which, in experiment [3], the negative logarithm of the IC50 (pIC50) is 5.19. Also, in experiment [1], the inhibition stood at 65.4%.
Take `O=C(O)c1cccc(N2CCN(C(=O)COc3cccc(F)c3)CC2)c1`: the pIC50 in experiment [3] is 5.05. Also, the inhibition was 55.2% in experiment [1] and 30.2% in experiment [2].
As to `CC(=O)OC1(C(=O)COC(=O)c2ccco2)CC2CCC3C4C=CC(=O)CC4(C)CCC3C2(C)C1` (stereo not given), the pIC50 in experiment [3] is 5.24. In experiment [1], the inhibition is 59.6 to 59.7%.
In the case of `O=C(COc1ccccc1C(F)(F)F)N1CCN(c2cccc([N+](=O)[O-])c2)CC1`, the pIC50 in experiment [3] is 5.17. In addition, the inhibition in experiment [1] was determined as 56.4%; in experiment [2] it was 7.7%.
The corresponding values for `O=C(O)c1ccccc1N1CCN(C(=O)COc2ccc(Cl)cc2)CC1` are 5.22, 74.5% and 32.1%.
For `O=C(COc1ccc(Cl)cc1)N1CCN(c2cccc([N+](=O)[O-])c2)CC1`, in that order: 5.27, 62.6% and 23.8%.
As for `O=C(O)c1ccc(N2CCN(C(=O)COc3ccc(Cl)cc3Cl)CC2)cc1`, the inhibition in experiment [1] was determined as 23.9%; in experiment [2], 9.7%.
On to `O=C(COc1cccc(F)c1)N1CCN(c2ccc([N+](=O)[O-])cc2)CC1`, for which, in experiment [3], the pIC50 is 5.18. In addition, in experiment [1], the inhibition is 63%.
For the compound `O=C(COc1ccc(C(F)(F)F)cc1)N1CCN(c2ccc([N+](=O)[O-])cc2)CC1`, the pIC50 in experiment [3] is 5.09. The inhibition in experiment [1] was 50.2%; in experiment [2], 26.6%.
In the case of `O=C(O)c1ccccc1N1CCN(C(=O)COc2ccc(Cl)cc2Cl)CC1`, the inhibition was 27.6% in experiment [1] and -7.9% in experiment [2].
Consider `O=C(O)c1cccc(N2CCN(C(=O)COc3ccc(C(F)(F)F)cc3)CC2)c1`, for which, in experiment [3], the pIC50 is 5.12. The inhibition in experiment [1] was 65%; in experiment [2] it was 31.6%.
The corresponding values for `O=C(O)c1cccc(N2CCN(C(=O)COc3ccccc3C(F)(F)F)CC2)c1` are 5.09, 51.5% and 23.7%.
With `O=C(O)c1ccccc1N1CCN(C(=O)COc2cccc(C(F)(F)F)c2)CC1`, the inhibition in experiment [1] is 41.3%; in experiment [2] it was -3.5%.
`O=C(O)c1ccccc1N1CCN(C(=O)COc2cccc(Cl)c2)CC1`: the figures for the inhibition in experiment [1] and in experiment [2] were 24.4% and -3.3%, respectively.
With `O=C(O)c1cccc(N2CCN(C(=O)COc3ccccc3Cl)CC2)c1`, the results for the inhibition in experiment [1] and in experiment [2] were 42% and 11.5%, respectively.
Regarding `O=C(COc1cccc(C(F)(F)F)c1)N1CCN(c2cccc([N+](=O)[O-])c2)CC1`, the pIC50 in experiment [3] is 5.34. For the same compound, the results for the inhibition in experiment [1] and in experiment [2] were 61.9% and 14.3%, respectively.
`O=C(O)c1ccc(N2CCN(C(=O)COc3ccccc3Cl)CC2)cc1`: the inhibition worked out at 27.6% in experiment [1] and 7.3% in experiment [2].
As to `O=C(COc1ccccc1C(F)(F)F)N1CCN(c2ccccc2[N+](=O)[O-])CC1`, in experiment [3], the pIC50 was 4.94. The inhibition in experiment [1] was 50%; in experiment [2], 38.2%.
In the case of `O=C(O)c1ccc(N2CCN(C(=O)COc3ccc(F)cc3)CC2)cc1`, the inhibition in experiment [1] is 0.9%; in experiment [2] it was -6.5%.
For `O=C(COc1ccccc1Cl)N1CCN(c2cccc([N+](=O)[O-])c2)CC1`, in that order: 41.9% and 4.9%.
The corresponding values for `O=C(COc1ccccc1F)N1CCN(c2ccccc2[N+](=O)[O-])CC1` are 25.6% and -1.8%.
Take `COC(CNCc1cc(Cl)c(CNCC(OC)OC)cc1Cl)OC`: the inhibition in experiment [1] came to 18.6%.
`O=C(O)c1ccccc1N1CCN(C(=O)COc2cccc(F)c2)CC1`: the inhibition in experiment [1] is -5.5%; in experiment [2], -4.8%.
Turning to `O=C(COc1ccccc1F)N1CCN(c2ccc([N+](=O)[O-])cc2)CC1`, in experiment [1], the inhibition worked out at 35.2%.
As to `O=C(O)c1ccc(N2CCN(C(=O)COc3cccc(Cl)c3)CC2)cc1`, the pIC50 in experiment [3] is 5.19. In addition, the results for the inhibition in experiment [1] and in experiment [2] were 56% and 6.8%, respectively.
For `COC(=O)c1sc(NC(=O)c2cc(C)ccc2Cl)c(C#N)c1C`, the inhibition in experiment [1] is -2.35%.
On the same count and under the same terms, the value for `O=C(O)c1ccc(N2CCN(C(=O)COc3ccccc3F)CC2)cc1` was 6.1%.
`CCCCCCCCCCCCCC(=O)NC(CCC(=O)O)C(=O)O` (stereo not given): the pIC50 in experiment [3] was 5.22. The inhibition in experiment [1] was 54.1%; in experiment [2], -6.9%.
With `Cc1ccc2cc3c(nc2c1)sc1c(SCC(=O)NCc2ccco2)ncnc13`, the inhibition in experiment [1] worked out at 13.4%.
